Test results reported in ChEMBL document CHEMBL1138317, “Antibacterial oxazolidinones possessing a novel C-5 side chain. (5R)-trans-3-[3-Fluoro-4- (1-oxotetrahydrothiopyran-4-yl)phenyl]-2- oxooxazolidine-5-carboxylic acid amide (PF-00422602), a new lead compound” (J Med Chem, 2007).
In brackets after ≈: the same amount, converted by molar mass.

Tests used:
Moraxella catarrhalis = assay: Antibacterial activity against Moraxella catarrhalis by microbroth technology; format: functional
Procedure, shortened: (§1)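 MIC determined by broth microdilution, reported in µg/mL.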

Staphylococcus aureus [1] = assay: Antibacterial activity against levofloxacin-oxacillin-resistant Staphylococcus aureus UC76 SA1 by micro-broth technology; format: functional
Procedure, shortened: (§2)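 Drug-resistant panel strains (levofloxacin/oxacillin-resistant S. aureus, levofloxacin/penicillin-resistant S. pneumoniae, vancomycin-resistant E. faecalis and E. faecium). Broth microdilution MIC in µg/mL; value reported as MIC90 across the strains of each resistant group.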

Enterococcus faecium = assay: Antibacterial activity against vancomycin-resistant Enterococcus faecium by micro-broth technology; format: functional; procedure, shortened: as §2
[2] = target: T1, Amine oxidase [flavin-containing] A (Homo sapiens, UniProt P21397); assay: Inhibition of human recombinant MAOA
T1 sequence (P21397 whole entry): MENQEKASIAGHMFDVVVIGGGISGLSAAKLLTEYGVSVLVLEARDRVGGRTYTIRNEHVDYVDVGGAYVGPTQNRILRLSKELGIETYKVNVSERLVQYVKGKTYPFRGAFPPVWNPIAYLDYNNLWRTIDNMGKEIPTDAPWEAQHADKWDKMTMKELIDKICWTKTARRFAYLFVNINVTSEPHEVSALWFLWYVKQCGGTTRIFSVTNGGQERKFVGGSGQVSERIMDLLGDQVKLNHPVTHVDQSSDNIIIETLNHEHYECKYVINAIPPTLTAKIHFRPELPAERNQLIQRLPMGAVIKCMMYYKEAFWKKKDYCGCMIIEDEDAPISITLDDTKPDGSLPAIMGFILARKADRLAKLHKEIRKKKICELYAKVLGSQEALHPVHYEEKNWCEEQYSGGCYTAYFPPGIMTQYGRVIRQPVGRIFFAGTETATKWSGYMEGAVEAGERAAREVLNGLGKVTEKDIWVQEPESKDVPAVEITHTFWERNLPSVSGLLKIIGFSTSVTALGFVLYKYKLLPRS

Escherichia coli = assay: Inhibition of protein synthesis in Escherichia coli by cell-free transcription-translation assay; format: functional
Procedure, shortened: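 E. coli cell-free coupled transcription/translation run in microtiter format with a luciferase reporter; luminescence was the read-out for protein synthesis.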

Haemophilus influenzae = assay: Antibacterial activity against Haemophilus influenzae by micro-broth technology; format: functional; procedure, shortened: as §1
Enterococcus faecalis = assay: Antibacterial activity against vancomycin-resistant Enterococcus faecalis MGH2 EF1 by microbroth technology; format: functional; procedure, shortened: as §2
Streptococcus pneumoniae = assay: Antibacterial activity against levofloxacin-penicillin-resistant Streptococcus pneumoniae SV1 SP3 by microbroth technology; format: functional; procedure, shortened: as §2
Staphylococcus aureus [3] = assay: Antibacterial activity against Staphylococcus aureus UC76 in po dosed CD1 mouse systemic infection model assessed as mortality after 7 days; format: functional

SMILES | MIC (Moraxella catarrhalis) [µg/mL] | MIC (Staphylococcus aureus [1]) [µg/mL] | MIC (Enterococcus faecium) [µg/mL] | IC50 [2] [µM] | IC50 (Escherichia coli) [µM] | MIC (Haemophilus influenzae) [µg/mL] | MIC (Enterococcus faecalis) [µg/mL] | MIC (Streptococcus pneumoniae) [µg/mL] | PD50 (Staphylococcus aureus [3]) [mg/kg]
NC(=O)[C@H]1CN(c2ccc(C3CCOCC3)c(F)c2)C(=O)O1 | > 8 | 4 (≈ 13 µM) | 8 (≈ 25.9 µM) | 58 | 6.1 | > 8 | 4 (≈ 13 µM) | 2 (≈ 6.49 µM) | –
NC(=O)[C@H]1CN(c2cc(F)c(C3CCS(=O)(=O)CC3)c(F)c2)C(=O)O1 | > 8 | 4 (≈ 10.7 µM) | 8 (≈ 21.4 µM) | 293 | 6.28 | > 8 | 4 (≈ 10.7 µM) | 4 (≈ 10.7 µM) | 15
